{
  "source": "ChEMBL document CHEMBL3232837",
  "about": "“Synthesis and evaluation of new Hsp90 inhibitors based on a 1,4,5-trisubstituted 1,2,3-triazole scaffold” (J Med Chem, 2014)",
  "key": {"NCI-H460 [1]": {"system": "NCI-H460", "experiment": "Cell cycle arrest in human NCI-H460 cells assessed as accumulation at G2/M phase at 2 times IC50 after 24 to 72 hrs by propidium iodide staining-based FACS flow cytometric analysis", "assay_type": "functional"}, "NCI-H460 [2]": {"system": "NCI-H460", "experiment": "Induction of apoptosis in human NCI-H460 cells assessed as cell with hypodiploid DNA content at 2 times IC50 after 24 to 72 hrs by propidium iodide staining-based FACS flow cytometric analysis", "assay_type": "functional"}, "[3]": {"target": "Heat shock protein HSP 90-beta (Homo sapiens) (UniProt P08238)", "sequence (P08238 whole entry)": "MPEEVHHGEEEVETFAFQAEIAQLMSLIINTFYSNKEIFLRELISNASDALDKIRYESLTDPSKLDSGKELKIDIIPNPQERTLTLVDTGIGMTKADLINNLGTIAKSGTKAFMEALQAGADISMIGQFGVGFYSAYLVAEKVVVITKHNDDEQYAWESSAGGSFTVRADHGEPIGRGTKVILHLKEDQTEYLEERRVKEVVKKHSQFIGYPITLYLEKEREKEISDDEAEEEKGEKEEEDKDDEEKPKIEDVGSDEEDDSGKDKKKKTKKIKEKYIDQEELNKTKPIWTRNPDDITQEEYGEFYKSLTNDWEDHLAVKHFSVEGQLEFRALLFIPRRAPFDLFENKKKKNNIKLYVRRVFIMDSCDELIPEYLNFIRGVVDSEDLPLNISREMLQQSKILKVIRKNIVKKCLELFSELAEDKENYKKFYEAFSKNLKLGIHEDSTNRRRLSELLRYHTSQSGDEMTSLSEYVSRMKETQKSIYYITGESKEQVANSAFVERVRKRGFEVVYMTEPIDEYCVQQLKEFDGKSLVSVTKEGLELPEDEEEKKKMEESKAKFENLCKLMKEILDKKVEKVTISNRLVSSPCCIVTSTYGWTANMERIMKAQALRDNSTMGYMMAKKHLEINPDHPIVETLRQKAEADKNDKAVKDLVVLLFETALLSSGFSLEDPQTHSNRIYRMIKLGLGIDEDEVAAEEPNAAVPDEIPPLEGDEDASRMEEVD", "experiment": "Inhibition of HSP90 in human A431 cells overexpressing EGFR assessed as induction of HSP70 protein expression after 24 hrs by Western blot analysis", "assay_type": "cell-based", "details": "A-431", "method_in_brief": "(§1)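 A431 cells treated 24 h after seeding for 24 h over a concentration range; 17-DMAG 0.2 µM as reference. Cells lysed in RIPA buffer with protease and phosphatase inhibitors, protein measured by Bradford. Equal protein run on SDS-PAGE and blotted to nitrocellulose, then probed for EGFR, Cdk4, Akt, Hsp70 and actin. ECL detection; densitometry normalized to β-actin. Run at least twice.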"}, "Mus musculus [4]": {"system": "Mus musculus", "experiment": "(§2) In vivo inhibition of HSP90 in human A431 cells overexpressing EGFR xenografted in CD-1 nude mouse assessed as downregulation of AKT protein expression at 5 mg/kg, ip administered as q2d/week for 2 weeks starting 3 days after tumor injection measured at 2 hrs post last dose by Western blot analysis", "assay_type": "functional, organism-based", "set-up": "dose 5 mg/kg", "details": "A-431", "method_in_brief": "(§3)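 Nude-mouse s.c. xenografts given i.p. compound from day 3. Tumors excised 2 h (A431) or 6 h (GTL-16) after last dose and homogenized in tissue protein extraction reagent with 10 µg/ml protease inhibitor cocktail. Whole lysates analysed by Western blot with actin as loading control; two tumor samples per group shown.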"}, "NCI-H460 [5]": {"system": "NCI-H460", "experiment": "Cytotoxicity against human NCI-H460 cells assessed as growth inhibition after 72 hrs by SRB assay", "assay_type": "functional, cell-based", "details": "NCI-H460, 72 h", "method_in_brief": "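NCI-H460 cells grown in RPMI-1640 with 10% heat-inactivated FBS, seeded at about 10% confluence and allowed 24 h recovery. Exposed to graded drug concentrations or solvent for 72 h. Surviving fraction measured by sulforhodamine B. IC50 is the concentration giving a 50% drop in cell number vs vehicle, from dose-response curve fitting; mean of n=4 with SD.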"}, "[6]": {"target": "Heat shock protein HSP 90-beta (Homo sapiens) (UniProt P08238)", "experiment": "Inhibition of HSP90 in human A431 cells overexpressing EGFR assessed as downregulation of AKT protein expression after 24 hrs by Western blot analysis", "assay_type": "cell-based", "details": "A-431", "method_in_brief": "as §1"}, "Mus musculus [7]": {"system": "Mus musculus", "experiment": "In vivo inhibition of HSP90 in human A431 cells overexpressing EGFR xenografted in CD-1 nude mouse assessed as induction of HSP70 protein expression at 5 mg/kg, ip administered as q2d/week for 2 weeks starting 3 days after tumor injection measured at 2 hrs post last dose by Western blot analysis", "assay_type": "functional, organism-based", "set-up": "dose 5 mg/kg", "details": "A-431", "method_in_brief": "as §3"}, "[8]": {"target": "Heat shock protein HSP 90-beta (Homo sapiens) (UniProt P08238)", "experiment": "Inhibition of HSP90 in human A431 cells overexpressing EGFR assessed as downregulation of CDK4 protein expression after 24 hrs by Western blot analysis", "assay_type": "cell-based", "details": "A-431", "method_in_brief": "as §1"}, "Mus musculus [9]": {"system": "Mus musculus", "experiment": "Toxicity in CD-1 nude mouse xenografted with human A431 cells overexpressing EGFR assessed as mortality at 5 mg/kg, ip administered as q2d/week for 2 weeks starting 3 days after tumor injection measured on day 5 post last dose relative to vehicle-treated control", "assay_type": "organism-based, A-431", "set-up": "dose 5 mg/kg, route intraperitoneal", "details": "in vivo", "method_in_brief": "(§4)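 S.c. right-flank xenografts, 5 × 10^6 cells, in female athymic nude mice 5-6 weeks old. Intraperitoneal dosing in 10 mL/kg from day 3 post-implant. Lethal toxicity counted as deaths in treated mice occurring before the first control mouse died, reported as dead/treated (8 per group). Body weight loss was also tracked from the first treatment day.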"}, "A-431": {"system": "A-431", "experiment": "Antitumor activity against human A431 cells overexpressing EGFR xenografted in CD-1 nude mouse assessed as tumor growth inhibition at 5 mg/kg, ip administered as q2d/week for 2 weeks starting 3 days after tumor injection measured on day 5 post last dose relative to vehicle-treated control", "assay_type": "functional", "details": "A-431, ip, route intraperitoneal, read-out: TGI", "method_in_brief": "(§5)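 Female athymic nude mice, 5-6 weeks old, inoculated s.c. in right flank with 5 × 10^6 exponentially growing tumor cells. Intraperitoneal dosing in 10 mL/kg, starting 3 days post-implant. Tumor volume = d²·D/2 from calipered shortest and longest diameters, measured biweekly. TVI% = 100 − (mean TV treated/mean TV control × 100), scored 5 days after last dose. Mann-Whitney test vs vehicle group; 8 mice per group.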"}, "Mus musculus [10]": {"system": "Mus musculus", "experiment": "as §2, with “human GTL16” for “human A431”, “overexpressing c-Met” for “overexpressing EGFR”, “at 6” for “at 2”", "assay_type": "functional, organism-based", "set-up": "dose 5 mg/kg", "method_in_brief": "as §3"}, "Mus musculus [11]": {"system": "Mus musculus", "experiment": "as §2, with “human GTL16” for “human A431”, “overexpressing c-Met” for “overexpressing EGFR”, “of CDK4” for “of AKT”, “at 6” for “at 2”", "assay_type": "functional, organism-based", "set-up": "dose 5 mg/kg", "method_in_brief": "as §3"}, "Mus musculus [12]": {"system": "Mus musculus", "experiment": "Toxicity in CD-1 nude mouse xenografted with human GTL16 cells overexpressing c-Met assessed as body weight loss at 5 mg/kg, ip administered as q2d/week for 2 weeks starting 3 days after tumor injection measured on day 5 post last dose relative to vehicle-treated control", "assay_type": "organism-based", "set-up": "dose 5 mg/kg, route intraperitoneal", "details": "in vivo", "method_in_brief": "(§6)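 Female athymic nude mice carrying s.c. xenografts, dosed i.p. (mg/10 mL/kg per administration) starting 3 days after tumor injection. BWL% = 100 − (mean BW day x/mean BW day 1 × 100), day 1 being the first treatment day. Maximum BWL% recorded. Lethal toxicity counted as deaths before the first control death.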"}, "Mus musculus [13]": {"system": "Mus musculus", "experiment": "In vivo inhibition of HSP90 in human A431 cells overexpressing EGFR xenografted in CD-1 nude mouse assessed as downregulation of CDK4 protein expression at 5 mg/kg, ip administered as q2d/week for 2 weeks starting 3 days after tumor injection measured at 2 hrs post last dose by Western blot analysis", "assay_type": "functional, organism-based", "set-up": "dose 5 mg/kg", "details": "A-431", "method_in_brief": "as §3"}, "Mus musculus [14]": {"system": "Mus musculus", "experiment": "Toxicity in CD-1 nude mouse xenografted with human A431 cells overexpressing EGFR assessed as body weight loss at 5 mg/kg, ip administered as q2d/week for 2 weeks starting 3 days after tumor injection measured on day 5 post last dose relative to vehicle-treated control", "assay_type": "organism-based, A-431", "set-up": "dose 5 mg/kg, route intraperitoneal", "details": "in vivo", "method_in_brief": "as §6"}, "Mus musculus [15]": {"system": "Mus musculus", "experiment": "Toxicity in CD-1 nude mouse xenografted with human GTL16 cells overexpressing c-Met assessed as mortality at 5 mg/kg, ip administered as q2d/week for 2 weeks starting 3 days after tumor injection measured on day 5 post last dose relative to vehicle-treated control", "assay_type": "organism-based", "set-up": "dose 5 mg/kg, route intraperitoneal", "details": "in vivo", "method_in_brief": "as §4"}, "[16]": {"target": "Heat shock protein HSP 90-beta (Homo sapiens) (UniProt P08238)", "experiment": "Inhibition of HSP90 in human A431 cells overexpressing EGFR assessed as downregulation of EGFR protein expression after 24 hrs by Western blot analysis", "assay_type": "cell-based", "details": "A-431", "method_in_brief": "as §1"}, "[17]": {"experiment": "Metabolic stability in human plasma assessed as compound remaining at 5 uM measured at 120 mins by LC/MS analysis", "assay_type": "ADME, cell-free", "method_in_brief": "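Compound added to human plasma at 5 µM final and incubated at 37 °C for up to 120 min. Samples quenched in two volumes of chilled acetonitrile and centrifuged at 4 °C. Remaining compound quantified by LC/MS.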"}, "Mus musculus [18]": {"system": "Mus musculus", "experiment": "(§7) In vivo inhibition of HSP90 in human GTL16 cells overexpressing c-Met xenografted in CD-1 nude mouse assessed as induction of HSP70 protein expression at 5 mg/kg, ip administered as q2d/week for 2 weeks starting 3 days after tumor injection measured at 6 hrs post last dose by Western blot analysis", "assay_type": "functional, organism-based", "set-up": "dose 5 mg/kg", "method_in_brief": "as §3"}, "[19]": {"target": "Heat shock protein HSP 90-alpha (Homo sapiens, UniProt P07900)", "experiment": "Displacement of GM-FITC from full-length recombinant human Hsp90-alpha after 4 hrs by fluorescence polarization assay"}, "[20]": {"experiment": "Antitumor activity against human GTL16 cells overexpressing c-Met xenografted in CD-1 nude mouse assessed as tumor growth inhibition at 5 mg/kg, ip administered as q2d/week for 2 weeks starting 3 days after tumor injection measured on day 5 post last dose relative to vehicle-treated control", "assay_type": "functional", "details": "GTL 16, ip, route intraperitoneal, read-out: TGI", "method_in_brief": "as §5"}, "Mus musculus [21]": {"system": "Mus musculus", "experiment": "as §7, with “downregulation” for “induction”, “c-Met” for “HSP70”", "assay_type": "functional, organism-based", "set-up": "dose 5 mg/kg", "method_in_brief": "as §3"}, "Mus musculus [22]": {"system": "Mus musculus", "experiment": "In vivo inhibition of HSP90 in human A431 cells overexpressing EGFR xenografted in CD-1 nude mouse assessed as downregulation of EGFR protein expression at 5 mg/kg, ip administered as q2d/week for 2 weeks starting 3 days after tumor injection measured at 2 hrs post last dose by Western blot analysis", "assay_type": "functional, organism-based", "set-up": "dose 5 mg/kg", "details": "A-431", "method_in_brief": "as §3"}},
  "note": "Active and inactive are the calls of the source. The calls are words filed in the database; no cut-off is given here.",
  "data": [
    {"smiles": "CCNC(=O)c1nnn(-c2cc(C(C)C)c(O)cc2O)c1-c1ccc(CN2CCOCC2)cc1", "values": [
      {"measurement": "Activity", "setting": "NCI-H460 [1]", "result": "Active"},
      {"measurement": "Activity", "setting": "NCI-H460 [2]", "result": "Active"},
      {"measurement": "inhibition", "setting": "[3]", "result": "Dose-dependent effect"},
      {"measurement": "inhibition", "setting": "Mus musculus [4]", "result": "Active"},
      {"measurement": "IC50", "setting": "NCI-H460 [5]", "result": 4, "unit": "nM"},
      {"measurement": "inhibition", "setting": "[6]", "result": "Dose-dependent effect"},
      {"measurement": "inhibition", "setting": "Mus musculus [7]", "result": "Active"},
      {"measurement": "inhibition", "setting": "[8]", "result": "Dose-dependent effect"},
      {"measurement": "Activity", "setting": "Mus musculus [9]", "result": "Non-toxic"},
      {"measurement": "inhibition in vivo at 5 mg/kg", "setting": "A-431", "result": 49, "unit": "%"},
      {"measurement": "inhibition", "setting": "Mus musculus [10]", "result": "Active"},
      {"measurement": "inhibition", "setting": "Mus musculus [11]", "result": "Active"},
      {"measurement": "Imax", "setting": "Mus musculus [12]", "result": 17, "unit": "%"},
      {"measurement": "inhibition", "setting": "Mus musculus [13]", "result": "Active"},
      {"measurement": "Imax", "setting": "Mus musculus [14]", "result": 1, "unit": "%"},
      {"measurement": "Activity", "setting": "Mus musculus [15]", "result": "Non-toxic"},
      {"measurement": "inhibition", "setting": "[16]", "result": "Dose-dependent effect"},
      {"measurement": "remaining at 2 h, 5 µM", "setting": "[17]", "result": 65, "unit": "%"},
      {"measurement": "inhibition", "setting": "Mus musculus [18]", "result": "Active"},
      {"measurement": "IC50", "setting": "[19]", "result": "< 5", "unit": "nM"},
      {"measurement": "inhibition in vivo at 5 mg/kg", "setting": "[20]", "result": 42, "unit": "%"},
      {"measurement": "inhibition", "setting": "Mus musculus [21]", "result": "Active"},
      {"measurement": "inhibition", "setting": "Mus musculus [22]", "result": "Active"}
    ]}
  ]
}
